Values after ≈ are worked out from the molar mass of the structure shown.
Legend:
[1] = system: K562; assay: Cytotoxicity against chronic myelogenous leukemia cell line K-562 was determined by measuring [3H]thymidine incorporation after 48 h; assay type: functional, cell-based; conditions: Homo sapiens
In short: (§1)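 K-562 cells in RPMI 1640 with 10% FCS, 2 mM L-glutamine and kanamycin, humidified 5% CO2. Log-phase cells seeded at 2 × 10^4 cells/mL and exposed to compound (DMSO, 0.05% final) over a 10 to 0.078 range for 48 h. Cells were then pulsed 2 h with [3H]-thymidine, filter-harvested and cell-associated radioactivity counted. Percent inhibition or IC50 is reported with SD.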

[2] = system: K562; assay: Cytotoxicity against chronic myelogenous leukemia cell line K-562 was determined by measuring [3H]thymidine incorporation at a concentration 10 ug/mL after 48 h; assay type: functional; conditions: Homo sapiens; in short: as §1
[3] = system: K562; assay: Cytotoxicity against chronic myelogenous leukemia cell line K-562 was determined by measuring [3H]-thymidine incorporation at a concentration of 1.25 ug/mL after 5 h; assay type: functional; conditions: Homo sapiens
In short: (§2)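 K-562 cells in RPMI 1640 with 10% FCS, 2 mM L-glutamine and kanamycin, 5% CO2. Log-phase cells seeded at 4 × 10^4 cells/mL and exposed to compound (DMSO, 0.05% final) over a 10 to 0.078 range for 5 h. Cells were then pulsed 2 h with [3H]-thymidine, harvested onto fiberglass filters and counted. IC50 is the concentration inhibiting incorporation by 50%. Values are given with SD.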

[4] = system: K562; assay: Cytotoxicity against chronic myelogenous leukemia cell line K-562 was determined by measuring [3H]thymidine incorporation at a concentration of 10 ug/mL after 5 h; assay type: functional; conditions: Homo sapiens; in short: as §2
[5] = system: K562; assay: Concentration that reduces [3H]thymidine incorporation by 50% in chronic myelogenous leukemia cell line K-562 after 5 h; assay type: functional, cell-based; conditions: Homo sapiens; in short: as §2
[6] = system: K562; assay: Cytotoxicity against chronic myelogenous leukemia cell line K-562 was determined by measuring [3H]thymidine incorporation at a concentration of 1.25 ug/mL after 48 h; assay type: functional; conditions: Homo sapiens; in short: as §1
[7] = system: K562; assay: Cytotoxicity against chronic myelogenous leukemia cell line K-562 was determined by measuring [3H]thymidine incorporation at a concentration of 10 ug/mL after 48 h; assay type: functional; conditions: Homo sapiens; in short: as §1
[8] = system: Lacticaseibacillus casei; assay: Tested for antibacterial activity against Lactobacillus casei; assay type: functional
[9] = system: Mycobacterium tuberculosis; assay: Tested for percent inhibition against Mycobacterium tuberculosis at concentration of 12.5 ug/mL; assay type: functional
In short: (§3)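 M. tuberculosis H37Rv (ATCC 27294) grown in BACTEC 12B medium; inhibition read out by Microplate Alamar Blue assay.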

[10] = system: Mycobacterium tuberculosis; assay: Antibacterial activity was evaluated against Mycobacterium tuberculosis; assay type: functional; in short: as §3
[11] = system: K562; assay: Cytotoxicity against chronic myelogenous leukemia cell line K-562 was determined by measuring [3H]thymidine incorporation at a concentration of 1.00 ug/mL after 5 h; assay type: functional; conditions: Homo sapiens; in short: as §2
[12] = system: K562; assay: Cytotoxicity against chronic myelogenous leukemia cell line K-562 determined using [3H]thymidine incorporation at a concentration of 1.00 ug/mL after 48 h; assay type: functional; conditions: Homo sapiens; in short: as §1
[13] = system: K562; assay: Cytotoxicity against chronic myelogenous leukemia cell line K-562 determined using [3H]thymidine incorporation at a concentration 10 ug/mL after 48 h; assay type: functional; conditions: Homo sapiens; in short: as §1
[14] = system: Mycobacterium tuberculosis; assay: Tested for percent inhibition against Mycobacterium tuberculosis at 12.5 ug/mL concentration; assay type: functional; in short: as §3
[15] = system: Mycobacterium tuberculosis; assay: Tested for percent inhibition against Mycobacterium tuberculosis at a concentration of 12.5 ug/mL; assay type: functional; in short: as §3
[16] = system: Lacticaseibacillus casei; assay: Tested for inhibitory effect on Gram-positive bacterium; Lactobacillus casei; assay type: functional
[17] = system: K562; assay: Cytotoxicity against chronic myelogenous leukemia cell line K-562 was determined by measuring [3H]thymidine incorporation after 5 h; assay type: functional, cell-based; conditions: Homo sapiens; in short: as §2
[18] = system: K562; assay: Cytotoxicity against chronic myelogenous leukemia cell line K-562 was determined by measuring [3H]thymidine incorporation at a concentration of 1 ug/mL after 5 h; assay type: functional; conditions: Homo sapiens; in short: as §2
[19] = system: K562; assay: Cytotoxicity against chronic myelogenous leukemia cell line K-562 was determined by measuring [3H]thymidine incorporation at a concentration 1 ug/mL after 48 h; assay type: functional; conditions: Homo sapiens; in short: as §1
[20] = system: Mycobacterium avium; assay: Tested for percent inhibition against Mycobacterium avium at 12.5 ug/mL; assay type: functional
[21] = system: Mycobacterium tuberculosis; assay: Tested for antibacterial activity against Mycobacterium tuberculosis; assay type: functional; in short: as §3
[22] = system: Vero; assay: Tested for inhibition against Vero cells at 12.5 ug/mL; assay type: functional, cell-based; conditions: Chlorocebus sabaeus
[23] = system: Mycobacterium tuberculosis; assay: Tested for percent inhibition against Mycobacterium tuberculosis at 12.5 ug/mL; assay type: functional; in short: as §3
[24] = system: K562; assay: Cytotoxicity against chronic myelogenous leukemia cell line K-562 was determined by measuring [3H]thymidine incorporation at a concentration of 1.00 ug/mL after 48 h; assay type: functional; conditions: Homo sapiens; in short: as §1

Row | SMILES | IC50 [1] | inhibition at 10 µg/mL [2] | inhibition at 10 µg/mL [4] | IC50 [5] | inhibition at 1.25 µg/mL [6] | other results
1 | O=C1Nc2ncn(Cc3ccccc3)c2C(c2ccccc2)N1Cc1ccccc1 (configuration not stated) | > 10 µg/mL | 48% |  |  |  | 
2 | O=C1Nc2c(ncn2Cc2ccccc2)C(C#CC2CC2)(C(F)(F)F)N1Cc1ccccc1 (configuration not stated) | 0.2 µg/mL (≈ 0.444 µM) | 100% | 94% | 0.4 µg/mL (≈ 0.888 µM) | 99% | inhibition at 1.25 µg/mL [3]: 66%
3 | O=c1nc2c(ncn2Cc2ccccc2)c(C(F)(F)F)n1Cc1ccccc1 | > 10 µg/mL | 11% |  |  |  | 
4 | O=C1Nc2c(ncn2Cc2ccccc2)C(c2ccccc2)N1Cc1ccccc1 (configuration not stated) | 0.2 µg/mL (≈ 0.507 µM) | 90% | 69% | 5.1 µg/mL (≈ 12.9 µM) | 85% | inhibition at 1.25 µg/mL [3]: 9.1%
5 | CCC1(c2ccccc2)c2ncn(Cc3ccccc3)c2NC(=O)N1Cc1ccccc1 (configuration not stated) |  | 80% |  |  |  | 
6 | O=c1nc2c(cn1Cc1ccccc1)ncn2Cc1ccccc1 | > 10 µg/mL |  | 16% | > 10 µg/mL | 5.7% | inhibition at 1.25 µg/mL [3]: 4.4%; inhibition at 10 µg/mL [7]: 37%
7 | O=c1nc2c(ncn2Cc2ccccc2)c(-c2cccs2)n1Cc1ccccc1 |  |  |  |  |  | MIC [8]: > 10 µg/mL; inhibition at 12.5 µg/mL [9]: 0%
8 | CC(C)C1c2ncn(Cc3ccccc3)c2NC(=O)N1Cc1ccccc1 (configuration not stated) | 10 µg/mL (≈ 27.7 µM) | 51% |  |  |  | 
9 | CC(C)c1c2ncn(Cc3ccccc3)c2nc(=O)n1Cc1ccccc1 | > 10 µg/mL | 18% |  |  |  | 
10 | Clc1nc(-c2cccs2)c2ncn(Cc3ccccc3)c2n1 |  |  |  |  |  | MIC [10]: 1.56 µg/mL (≈ 4.77 µM)
11 | O=C1Nc2c(ncn2Cc2ccccc2)C(C#Cc2ccccc2)N1Cc1ccccc1 (configuration not stated) | 0.8 µg/mL (≈ 1.91 µM) |  |  | 1.4 µg/mL (≈ 3.35 µM) |  | inhibition at 1 µg/mL [11]: 20%; inhibition at 1 µg/mL [12]: 59%; inhibition at 10 µg/mL [13]: 100%
12 | O=c1nc2c(ncn2Cc2ccccc2)c(-c2ccccc2)n1Cc1ccccc1 |  | 70% |  |  |  | MIC [8]: > 10 µg/mL; inhibition at 12.5 µg/mL [14]: 0%
13 | CC1c2ncn(Cc3ccccc3)c2NC(=O)N1Cc1ccccc1 (configuration not stated) | 1.4 µg/mL (≈ 4.21 µM) | 98% | 76.4% | 2.5 µg/mL (≈ 7.52 µM) | 33% | 
14 | O=c1nc2c(ncn2Cc2ccccc2)c(-c2ccco2)n1Cc1ccccc1 |  |  |  |  |  | MIC [8]: > 10 µg/mL; inhibition at 12.5 µg/mL [15]: 0%
15 | O=c1nc2c(ncn2Cc2ccccc2)c(C#CC2CC2)n1Cc1ccccc1 | 0.2 µg/mL (≈ 0.526 µM) | 97% | 98% | 0.4 µg/mL (≈ 1.05 µM) | 100% | inhibition at 1.25 µg/mL [3]: 98%
16 | O=C1Nc2c(ncn2Cc2ccccc2)C(C#CC2CC2)N1Cc1ccccc1 (configuration not stated) | 1.3 µg/mL (≈ 3.4 µM) | 98% | 90% | 1.6 µg/mL (≈ 4.18 µM) | 42% | inhibition at 1.25 µg/mL [3]: 35%
17 | O=C1N(Cc2ccccc2)c2nc[nH]c2C(c2ccccc2)N1Cc1ccccc1 (configuration not stated) | > 10 µg/mL | 32% |  |  |  | MIC [16]: 10 µg/mL (≈ 25.3 µM)
18 | O=C1Nc2c(ncn2Cc2ccccc2)C(C(F)(F)F)N1Cc1ccccc1 (configuration not stated) | 2 µg/mL (≈ 5.18 µM) | 97% | 51% | 10 µg/mL (≈ 25.9 µM) | 26% | inhibition at 1.25 µg/mL [3]: 15.4%
19 | Sc1ncnc2nc[nH]c12 [MERCAPTOPURINE ANHYDROUS] | 0.4 µg/mL (≈ 2.63 µM) |  |  |  |  | IC50 [17]: 8.5 µg/mL (≈ 55.9 µM)
20 | O=C1Nc2[nH]cnc2C(C#CC2CC2)(C(F)(F)F)N1 (configuration not stated) | > 1 µg/mL |  |  | > 1 µg/mL |  | inhibition at 1 µg/mL [18]: 0.3%; inhibition at 1 µg/mL [19]: 0.8%
21 | O=c1nc2c(ncn2Cc2ccccc2)c(C#Cc2ccccc2)n1Cc1ccccc1 | 0.7 µg/mL (≈ 1.68 µM) | 100% |  | 1 µg/mL (≈ 2.4 µM) |  | inhibition at 12.5 µg/mL [20]: 60%; MIC [8]: > 10 µg/mL; MIC [21]: 12.5 µg/mL (≈ 30 µM); IC50 [22]: < 0.2 µg/mL; inhibition at 12.5 µg/mL [23]: 95%; inhibition at 1 µg/mL [24]: 90%; inhibition at 1 µg/mL [11]: 48%
